In PMC4157762 (Bioconjugate Chemistry, 2014):
pIC50: −log10 of the molar value.

Columns and labels:
Dynamic light scattering = format: physicochemical; details: DLS at stock concentration, 15 measurements, regularization fit
How it was run: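 Samples were spun 15 min at 18 000 g and measured at stock concentration at 100% laser power until intensity readings were consistent. 15 measurements per sample gave the size distribution by regularization fit. Effective radius and aggregation by intensity and by mass were reported. Controls were maleimide-capped XTEN (negative) and BSA (positive), with BSA re-measured after 10 min at 80 °C and 5 min on ice.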

[1] = format: physicochemical; details: as E13; dimer peak of the precursor before conjugation
How it was run: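 Vydac C4 column (5 μm, 300 Å, 4.6 × 150 mm), ambient temperature, 1 mL/min. Equilibrated at 5% B, then a linear gradient of 5–50% B over 45 min. 20 μg protein injected. Absorbance read at 214 nm. The thiol-XTEN precursor was run before conjugation.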

HIV-1Ba-L = experiment: In vitro antiviral MAGI assay; format: cell-based; details: read-out: IC50 for inhibition of virus replication, MAGI CCR5 cells, 48 h, β-galactosidase read-out (Gal-screen), triplicate
How it was run: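 MAGI CCR5 cells are HeLa-derived, express CXCR4, CD4 and CCR5, and carry an HIV-1 LTR–β-galactosidase reporter. Cells were plated at 1 × 10^4 per well and adhered overnight at 37 °C. Medium was replaced with the compound range (up to 10 nM), then HIV-1Ba-L was added. After 48 h, lysates were read with Gal-screen and expressed as % of the no-compound blank. Tested in triplicate with unmodified-peptide and capped-XTEN controls.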

[2] = dosed in rats; cited from earlier work

Substance | aggregation by intensity (Dynamic light scattering) [%] | aggregation by mass (Dynamic light scattering) [%] | also measured
BSA (heat treated): heat-treated BSA, positive control for aggregation in DLS | 92.2 | 28 | 
BSA (not heat treated): BSA (Fermentas), DLS control before heat treatment | 0 | 0 | 
SAGSPTPGTSESATPESGPGSEPATSGSETPGTSESATPESGPGSEPATSGSETPGTSESATPESGPGTSTEPSEGSAPGTSESATPESGPGSPAGSPTSTEEGSPAGSPTSTEEGSPAGSPTSTEEGTSESATPESGPGTSTEPSEGSAPGTSESATPESGPGSEPATSGSETPGTSESATPESGPGSEPATSGSETPGTSESATPESGPGTSTEPSEGSAPGSPAGSPTSTEEGTSESATPESGPGSEPATSGSETPGTSESATPESGPGSPAGSPTSTEEGSPAGSPTSTEEGTSTEPSEGSAPGTSESATPESGPGTSESATPESGPGTSESATPESGPGSEPATSGSETPGSEPATSGSETPGSPAGSPTSTEEGTSTEPSEGSAPGTSTEPSEGSAPGSEPATSGSETPTAEAAGCGTAEAASASR [XTEN-1] |  |  | C4 RPC retention time of suspected disulfide-bonded dimer [1]: 21.2 min
Enfuvirtide |  |  | pIC50 (HIV-1Ba-L): 9.42
enfuvirtide |  |  | half-life in rats [2]: 2.8 h
